Bioassay records as filed in PubChem BioAssay.
A selection: hits, their analogues and other compounds. The true share with any hit is near 0.48%.
TNAP inh hi DEA: blocks human TNAP under high phosphate acceptor concentration. hit rate 0.03% among 200,000. purified TNAP, CDP-star luminescence, 1 M DEA. AID 1135. inhibition, % at 20 µM. P05186;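 active = over 50% inhibition of tissue-nonspecific alkaline phosphatase at 20 µM in the single-dose screen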;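 also: plate controls were DMSO wells for no effect and EDTA-quenched wells as full inhibition for full effect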
ABCB1 inh: inhibitors of human ABCB1 transporter, ABCG2 counter-screen; CCRF-Adr cells, JC-1 efflux, flow cytometry; inhibition, % at 6.6 µM; hit rate 0.067% among 190,000; AID 1326; in the data active = inhibition above about 40%;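 also: 0% = vehicle and 100% = reference inhibitor; higher value means more JC-1 retained so stronger ABCB1 efflux block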
TNAP inh no acc: TNAP (human) inhibition, acceptor-free conditions; P05186; purified TNAP, CDP-star luminescence, 30 min; inhibition, % at 20 µM; hit rate 0.26% among 200,000; AID 1012;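 active = tissue-nonspecific alkaline phosphatase inhibition above about 50% at 20 µM in the single-dose screen, limit read from the data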;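 also: 0% = DMSO negative control and 100% = EDTA positive control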
TNAP act hi DEA: TNAP (human) activation, high acceptor | 200,000 tested, under 10 active | P05186 | purified TNAP, CDP-star luminescence, 1 M DEA, 30 min; hits give high values; 0 = EDTA background, 1 = DMSO-only activity | activation factor at 20 µM | AID 1136;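 active = activation factor at least 2 at 20 µM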
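Test system – human TNAP · Doses – 20 µM single point · Incubation – 30 min, room temperature · Signal – luminescent substrate turnover signal · Read-out basis – activation factor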
PKD1 inh: PKD1 (human) kinase inhibition | Q15139 | PKD1 kinase fluorescence polarization assay | inhibition, % (concentration not given with the values) | AID 797 | hit rate 0.056% among 200,000; in the data active = inhibition above about 50%
ABCG2 inh: human ABCG2 inhibition, ABCB1 as counter-screen; IgMXP3 cells, JC-1 efflux, flow cytometry; AID 1325; hit rate 0.1% among 190,000; Q9UNQ0; inhibition, % at 6.6 µM;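 active = inhibition above 80%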;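 also: 0% = DMSO and 100% = nicardipine control wells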
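material = IgMXP3 (ABCG2) plus far-red-tagged CCRF-Adr (ABCB1) cells | amount = 3 million cells/mL, equal mix of both lines | also added = JC-1 transporter substrate | dosing = one concentration, 6.6 µM final | schedule = 10 min at 25 °C | measured by = flow cytometric JC-1 green MFI at 530 nm | read-out basis = percent efflux inhibition, scaled nicardipine 100% to DMSO 0%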
ABCB1 confirm: confirmation of human ABCB1 transporter inhibitors, ABCG2 counter-screen; shares compounds with ABCG2 inh; CCRF-Adr cells, JC-1 efflux, flow cytometry; inhibition, % at 6.6 µM; hit rate 7% among 270; AID 1451;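 active = inhibition of pump activity above 50%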;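 also: 0% = DMSO and 100% = nicardipine full pump inhibition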
ABCG2 single pt: inhibits human ABCG2 efflux, confirmed at single point | shares compounds with ABCG2 inh | IgMXP3 cells, JC-1 efflux, flow cytometry | inhibition, % at 6.6 µM | hit rate 6% among 270 | AID 1453;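 active = inhibition above 50%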;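 also: 0% = DMSO wells and 100% = nicardipine pump inhibitor wells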
IgMXP3 fluor: IgMXP3 autofluorescence flag for ABCG2 confirmation; IgMXP3 cells, compound autofluorescence 488/530 nm, flow; hits give high values; AID 1480; shares compounds with ABCG2 inh; fluorescence at 6.6 µM; hit rate 30% among 270;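 active = fluorescence in ABCG2-expressing cells above the plate's control-well mean plus 3 SD, cut at about 15 in these data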;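 also: median cell fluorescence with compound minus that of DMSO-treated control cells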
CCRF-Adr fluor: CCRF-Adr autofluorescence flag for ABCB1 confirmation; shares compounds with ABCG2 inh; CCRF-Adr cells, compound autofluorescence 488/530 nm, flow cytometry; hits give high values; fluorescence at 6.6 µM; hit rate 30% among 270; AID 1483;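 active = fluorescence beyond the plate control mean plus 3 SD, with a fluorescence-to-maximum score over 2, cut at about 25 in these data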
* = called active by the depositor; nt = not tested or not shown.

SMILES	TNAP inh hi DEA	ABCB1 inh	TNAP inh no acc	TNAP act hi DEA	PKD1 inh	ABCG2 inh	ABCB1 confirm	ABCG2 single pt	IgMXP3 fluor	CCRF-Adr fluor
CN(C)c1nc(OCCOC(=O)COc2ccc(Cl)cc2Cl)nc(N(C)C)n1	2.5	2.1	-1.7	1	-0.2	24.6	nt	nt	nt	nt
O=[N+]([O-])c1ccccc1-c1nc(-c2ccc(Br)o2)no1	-1.4	1.7	-16.0	1	-2.1	90.3*	1.6	28.2	-0.34	0.61
O=C(Nc1ccccc1)Nc1nc(-c2ccc(F)cc2)cs1	-1.7	1.3	-10.6	1	-6.0	81.1*	-0.7	18.9	1.11	22.1
Cc1c(Cc2ccccc2)sc(NC(=O)/C=C/c2cccc3ccccc23)c1C(N)=O	1.8	-1.2	-5.0	1	-4.8	-12.2	nt	nt	nt	nt
c1ccc(CCN(Cc2ccccc2)C2CCN(C3CCCC3)CC2)cc1	-5.8	-0.2	-24.9	1.1	-2.4	0.7	nt	nt	nt	nt
CC1CN(c2nnc(NC(=O)c3ccccc3)s2)CC(C)O1 (configuration not stated)	-4.1	1.6	-8.0	1	-4.9	5.5	nt	nt	nt	nt
CC(O)CNc1nc2c(c(=O)n(C)c(=O)n2C)n1Cc1cccc(Br)c1 (configuration not stated)	-7.1	1.2	-0.5	1.1	-10.4	91.3*	-37.9	34.9	11.8	114*
O=C(NCc1ccccn1)Nc1ccc(Cl)c(Cl)c1	2.1	0.9	-2.0	1	3.5	69.7	0.4	23.5	-1.34	-2.09
O=C(Nc1cc(Cl)ccc1Cl)c1ccc(-c2ccccc2)cc1	3.4	-0.2	-2.2	1	-4.3	1.1	nt	nt	nt	nt
CN(CCCOc1ccccc1Br)Cc1ccccc1	-5.5	56.1*	-8.5	1.1	-2.9	0.0	-5.5	-8.7	112*	25.5*
CCCN(CCC)CC(O)CN1C(=O)NC(C)(C)C1=O (configuration not stated)	-5.3	0.8	-12.4	1.1	1.8	1.2	nt	nt	nt	nt
COc1ccc(NC(=O)CC2CCCC2)cc1S(=O)(=O)N1CCCCC1	-0.9	-0.2	-22.3	1	6.0	2.2	nt	nt	nt	nt
Cc1ccc(NC(=S)N2CCCCC2CO)cc1C (configuration not stated)	-8.0	-0.5	-9.9	1.1	-0.7	2.8	nt	nt	nt	nt
c1ccc(CN2CCN(c3nc(-c4ccccn4)nc4ccccc34)CC2)cc1	-5.2	48.0*	7.6	1.1	7.0	32.7	37.3	18.8	2.06	12.8
COc1cc(/C=C2\SC(=Nc3ccccc3)N(CCc3c[nH]c4ccccc34)C2=O)ccc1OC(C)C(=O)O (configuration not stated)	4.7	-0.4	-8.6	1	7.8	-2.3	nt	nt	nt	nt
COC(=O)c1ccccc1NC(=O)CSc1nnc(-c2cccnc2)n1N	-3.4	0.5	0.3	1	-9.9	12.9	nt	nt	nt	nt
Cc1cc(N2CCCCC2)ccc1[N+](=O)[O-]	18.3	1.7	13.2	0.8	-15.6	83.7*	1.1	7.7	0.76	2.41
COc1ccc(C(=O)Cn2nnc(-c3ccccc3NC(=O)C3CC3)n2)cc1	-6.5	6.2	-11.8	1.1	-3.4	82.3*	-0.2	3.8	70*	8.21
COC(=O)c1ccc(C(C(=O)NC2CCCCC2)N(Cc2ccccc2)C(=O)Cc2cccs2)cc1 (configuration not stated)	2.6	48.4*	-13.3	1	-3.6	45.1	26.1	27.2	-2.39	-4.54
Cc1ccc(OC(=O)CCN2C(=O)c3ccccc3C2=O)cc1C	-1.2	1.3	-8.5	1	5.7	3.6	nt	nt	nt	nt
S=C(NCCN1CCOCC1)Nc1ccccc1Cl	-4.7	-0.7	5.1	1	10.1	-4.6	nt	nt	nt	nt
Cc1ccc(C(=O)c2cn[nH]c2-c2ccccc2O)cc1	-5.4	0.3	40.9	1.1	2.1	23.2	nt	nt	nt	nt
COc1cccc(CNC(=O)C(=O)NCC(c2ccco2)N2CCOCC2)c1 (configuration not stated)	-6.7	65.1*	-23.3	1.1	-3.4	65.4	-0.1	0.7	-0.14	4.31
O=C(c1n[nH]c2ccccc12)N1CCOCC1	0.9	0.6	21.6	1	0.6	0.8	nt	nt	nt	nt
CCOC(=O)N1CCN(CC(=O)Nc2cc(OCC)ccc2OCC)CC1	-0.6	1.0	-3.5	1	-2.8	29.5	nt	nt	nt	nt
SMILES	TNAP inh hi DEA	ABCB1 inh	TNAP inh no acc	TNAP act hi DEA	PKD1 inh	ABCG2 inh	ABCB1 confirm	ABCG2 single pt	IgMXP3 fluor	CCRF-Adr fluor
CCN1CCN(c2nc(-c3ccccn3)nc3ccccc23)CC1	-1.4	0.6	15.6	1	-5.8	1.2	nt	nt	nt	nt
Cn1c(CSc2ncccn2)nnc1SCC(=O)N1CCCc2ccccc21	-8.7	0.5	-7.0	1.1	3.9	4.5	nt	nt	nt	nt
O=C(Nc1ccc(C(=O)O)cc1)Nc1ccc(F)cc1F	-1.1	51.1*	-7.7	1	3.2	190.4*	0.7	0.9	1.41	-1.89
COc1ccc(/C=N/NC(=O)c2cccnc2)cc1CN1CCN(c2ccc(F)cc2)CC1	-0.9	44.8*	3.6	1	2.5	8.7	34.9	11.8	-1.84	-3.84
Cc1ccc(-c2nn(-c3ccccc3)cc2C=O)o1	-1.1	0.5	-6.9	1	-2.8	2.6	nt	nt	nt	nt
CCOc1nc(-c2ccccc2)ccc1-c1noc(COC)n1	-0.9	1.2	-6.8	1	-10.7	76.1	-1.4	27.2	3.96	3.76
CCOc1ccc(OCC)c(NC(=O)C2CCCN(c3nc(C)cc(C)n3)C2)c1 (configuration not stated)	-5.3	2.4	-9.2	1.1	-5.7	101.1*	7.8	27.6	2.71	9.66
Cc1ccc(CNC(=O)C(=O)NCC(c2ccco2)N2CCOCC2)cc1 (configuration not stated)	-4.0	-0.1	-6.9	1	-15.4	-2.8	nt	nt	nt	nt
O=C(Nc1ccccc1O)c1ccc(NS(=O)(=O)c2cccc3cccnc23)cc1	-6.2	2.7	-7.8	1.1	3.1	0.9	nt	nt	nt	nt
CCOC(=O)CSc1nc2cc(C)cc(C)c2cc1C#N	-4.7	2.2	-3.5	1	0.2	98.7*	1.0	16.0	61*	0.71
CN(C)c1nc(OCCNC(=O)COc2ccc(Cl)cc2Cl)nc(N(C)C)n1	0.7	61.1*	-7.2	1	-3.4	28.0	36.9	40.8	-2.29	-5.09
